Measurements as given in ChEMBL document CHEMBL4392884, “Sesquiterpene Lactones from Artemisia argyi: Absolute Configuration and Immunosuppressant Activity” (J Nat Prod, 2019).

The compounds below were run on T-cell (assay: Toxicity in anti-human CD3 and anti-human CD28 monoclonal antibody-stimulated human T lymphocytes assessed as induction of apoptosis at 3 times antiproliferative IC50 incubated for 48 hrs by annexin V-FITC and propidium iodide staining based FACS analysis).

Compound	Activity
C=C1C(=O)O[C@H]2[C@H]1[C@@H](OC(C)=O)CC(C)=C1C[C@H]3O[C@@]3(C)[C@@H]12	Non-Toxic

These compounds were tested on T-cell (assay: Immunosuppressant activity in human T lymphocytes assessed as inhibition of anti-human CD3 and anti-human CD28 monoclonal antibody-induced T lymphocyte proliferation incubated for 72 hrs by FACS analysis).
Assay type: functional, cell-based
How it was run: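 Stimulated human T lymphocytes were exposed to compounds over 0.01−30 μg/mL. Proliferation was read by FACS, with forward and side scatter used to score antiproliferative activity and cytotoxicity together. Three independent experiments were run, expressed as mean ± standard deviation relative to the untreated, stimulated control.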

Compound	IC50
COc1cc(-c2cc(=O)c3c(O)c(OC)c(O)cc3o2)ccc1O [JACEOSIDINE]	5.8 µM
C=C1C(=O)O[C@H]([C@@H]2C(=O)C=C[C@]2(C)O)[C@H]1CCC(C)=O (relative stereo) [SECOTANAPARTHOLIDE B]	1 µM
C=C1C(=O)O[C@H]2[C@H]1[C@@H](OC(C)=O)CC(C)=C1C[C@H]3O[C@@]3(C)[C@@H]12	1.9 µM
C=C1[C@@H](OC(C)=O)C[C@@H](O)[C@]2(C)CCC3=C(COC(C)=O)C(=O)O[C@@H]3[C@@H]12	13.8 µM
C=C1C(=O)O[C@@H]2[C@@H]3[C@@]4(C=C[C@@]3(C)[C@@]3(C4)C(=O)O[C@@H]4[C@H]5C(C)=CC(=O)C5=C(C)C[C@H](OC(C)=O)[C@H]43)[C@](C)(O)CC[C@@H]12	3.2 µM
C=C1C(=O)O[C@H]2[C@H]1CC[C@@](C)(O)[C@]13O[C@H]1[C@H]1O[C@@]1(C)[C@H]23 [ARTECANIN]	2.7 µM
COc1ccc(-c2cc(=O)c3c(O)c(OC)c(O)cc3o2)cc1OC [EUPATILIN]	11.7 µM
C=C1C(=O)O[C@H]([C@H]2C(=O)C=C[C@@]2(C)O)[C@H]1CCC(C)=O (relative stereo)	1.2 µM
C=C1C(=O)O[C@H]2[C@H]1CC[C@@](C)(O)[C@@]13O[C@@H]1[C@@H]1O[C@]1(C)[C@H]23	3.7 µM
C=C1C(=O)O[C@@H]2[C@H]3C(C)=CC[C@@H](O)[C@]3(C)CC[C@@H]12 [SANTAMARIN]	19.6 µM
